Activity data for two molecules are collected here from ChEMBL document CHEMBL1921792, “Synthesis and anticonvulsant activity of trans- and cis-2-(2,6-dimethylphenoxy)-N-(2- or 4-hydroxycyclohexyl)acetamides and their amine analogs” (Bioorg Med Chem, 2011).

Assay [1] relates to Mus musculus. The assay can be described thus: Anticonvulsant activity in mouse assessed as protection against maximal electric shock-induced seizures at 100 mg/kg, ip after 4 hrs. In kind it is functional, organism-based. Also on record: dose 100 mg/kg. Put shortly: (§1)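 Phase I maximal electroshock screen in mice. Compound given ip as a suspension in 0.5% methylcellulose at 30, 100 or 300 mg/kg, tested at 30 min and 4 h. Small groups (1–8); result is number protected/number tested.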

Assay [2] relates to Mus musculus. The assay can be described thus: Anticonvulsant activity in mouse assessed as protection against maximal electric shock-induced seizures at 30 mg/kg, ip after 0.5 hrs. In kind it is functional, organism-based. Details: dose 30 mg/kg. Put shortly: as §1
Assay [3] relates to Mus musculus. Briefly: Anticonvulsant activity in mouse assessed as protection against maximal electric shock-induced seizures at 30 mg/kg, ip after 4 hrs. It counts as functional, organism-based. Also on record: dose 30 mg/kg. The method in brief:
as §1

The subject of assay [4] is Mus musculus. Briefly: Anticonvulsant activity in mouse assessed as protection against maximal electric shock-induced seizures at 300 mg/kg, ip after 4 hrs. It counts as functional, organism-based. Details: dose 300 mg/kg. The method in brief: as §1
In assay [5] the test system is Mus musculus. Briefly: Anticonvulsant activity against subcutaneous pentylenetetrazole-induced seizures in mouse at 30 mg/kg, ip after 0.5 hrs. Details: dose 30 mg/kg. In kind it is functional, organism-based. The method in brief: (§2)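 Phase I screen in mice. Compound given ip as a suspension in 0.5% methylcellulose, read at 30 min and 4 h. Pentylenetetrazole 85 mg/kg in 0.9% NaCl was injected sc into the posterior midline and animals watched ≥30 min. Protection meant no clonic spasm lasting ≥5 s. Groups of 1–8 animals; result is protected/tested.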

Assay [6] deals with Mus musculus. Briefly: Anticonvulsant activity against subcutaneous pentylenetetrazole-induced seizures in mouse at 30 mg/kg, ip after 4 hrs. In kind it is functional, organism-based. Details: dose 30 mg/kg. The method in brief:
as §2

In assay [7] the test system is Mus musculus. Briefly: Anticonvulsant activity against subcutaneous pentylenetetrazole-induced seizures in mouse at 100 mg/kg, ip after 4 hrs. It counts as functional, organism-based. Also on record: dose 100 mg/kg. Put shortly:
as §2

For assay [8], the system named is Mus musculus. The assay can be described thus: Anticonvulsant activity against subcutaneous pentylenetetrazole-induced seizures in mouse at 300 mg/kg, ip after 0.5 hrs. In kind it is functional, organism-based. Also on record: dose 300 mg/kg. Put shortly:
as §2

Assay [9] has as its system Rattus norvegicus. Briefly: Anticonvulsant activity in rat assessed as protection against maximal electric shock-induced seizures at 30 mg/kg, po after 0.5 hrs. It counts as functional, organism-based. Details: dose 30 mg/kg. Put shortly:
(§3)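 MES test in rats dosed orally at 30 mg/kg as a suspension in 0.5% methylcellulose, read at 0.25–4 h. Four rats per time point; result is protected/tested.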

Assay [10] concerns Rattus norvegicus. Briefly: Anticonvulsant activity in rat assessed as protection against maximal electric shock-induced seizures at 30 mg/kg, po after 0.25 hrs. Also on record: dose 30 mg/kg. It counts as functional, organism-based. Put shortly: as §3
In assay [11] the test system is Mus musculus. The assay can be described thus: Anticonvulsant activity in mouse assessed as protection against maximal electric shock-induced seizures at 90 mg/kg, ip after 0.25 hrs. In kind it is functional, organism-based. Details: dose 90 mg/kg. Put shortly: (§4)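 Time-to-peak-effect assay: MES protection read at 0.25–4 h after dosing. Mice ip (60–130 mg/kg), rats po (15 or 30 mg/kg) or ip (30 mg/kg). Groups of 4–8; result is protected/tested.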

Assay [12] concerns Mus musculus. Briefly: Anticonvulsant activity in mouse assessed as protection against maximal electric shock-induced seizures at 130 mg/kg, ip after 0.25 hrs. It counts as functional, organism-based. Details: dose 130 mg/kg. The method in brief:
as §4

Assay [13] deals with Mus musculus. The assay can be described thus: Anticonvulsant activity in mouse assessed as protection against maximal electric shock-induced seizures at 130 mg/kg, ip after 0.5 hrs. In kind it is functional, organism-based. Details: dose 130 mg/kg. Put shortly: as §4
Assay [14] deals with Mus musculus. Briefly: Anticonvulsant activity in mouse assessed as protection against maximal electric shock-induced seizures at 130 mg/kg, ip after 2 hrs. Details: dose 130 mg/kg. It counts as functional, organism-based. Put shortly: as §4
In assay [15] the test system is Mus musculus. The assay can be described thus: Anticonvulsant activity in mouse assessed as protection against maximal electric shock-induced seizures at 130 mg/kg, ip after 4 hrs. In kind it is functional, organism-based. Also on record: dose 130 mg/kg. Put shortly:
as §4

Assay [16] relates to Mus musculus. Briefly: Anticonvulsant activity against subcutaneous pentylenetetrazole-induced seizures in mouse assessed as increase in tonic threshold at 106 mg/kg, ip by threshold tonic extension test. It counts as functional, organism-based. Also on record: dose 106 mg/kg. The method in brief: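 Threshold tonic extension test in mice. The compound was given ip, then pentylenetetrazol was infused until the first twitch and the first clonus. PTZ dose was calculated from the infusion speed. Mean of 8 animals ± S.E.M.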

The test system of assay [17] is Rattus norvegicus. Briefly: Anticonvulsant activity in fully kindled rat hippocampus assessed as protection against focal seizures at 100 mg/kg, ip after 15 mins. Details: dose 100 mg/kg. It counts as functional, organism-based. The method in brief:
(§5)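 Rat hippocampus kindled with 50 Hz AC, […] for 1 s, every 0.5 h for 6 h, every other day for 10 days (60 cycles), reaching Racine stage 5. Compound 100 mg/kg ip; seizures re-induced at 15–135 min. Racine score below 3 counts as protection.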

Assay [18] deals with Rattus norvegicus. The assay can be described thus: Anticonvulsant activity in fully kindled rat hippocampus assessed as protection against focal seizures at 100 mg/kg, ip after 45 mins. It counts as functional, organism-based. Also on record: dose 100 mg/kg. The method in brief: as §5
Assay [19] has as its system N1E-115. The assay can be described thus: Blockade of voltage-gated sodium channel in mouse N1E-115 cells assessed as stimulation at 100 umol at -60 mV holding potential by whole-cell patch clamp electrophysiological assay relative to control. In kind it is cell-based. For orientation: In patch-clamp work, channel activity is measured electrically.
In assay [20] the test system is N1E-115. Briefly: Blockade of voltage-gated sodium channel in mouse N1E-115 cells assessed as stimulation at 100 umol at -90 mV holding potential by whole-cell patch clamp electrophysiological assay relative to control. It counts as cell-based. The method in brief: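 Whole-cell patch clamp with borosilicate glass electrodes on single cultured N1E-115 neuroblastoma cells. Compound at 100 µmol, holding potential -90 mV. Voltage-dependent sodium current expressed as % of control stimulation (no compound). Results from 5–8 cells averaged with SEM; significance by Student's t-test.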

Assay [21] is filed under the species Mus musculus. The assay can be described thus: Activation of GABA receptor in mouse cortical neurons assessed as potentiation of GABA-induced effect at 100 umol at -70 mV holding potential by whole-cell patch clamp electrophysiological assay relative to control. Put shortly:
(§6)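 Whole-cell patch clamp on primary cultured murine cortical neurons, borosilicate glass electrodes. Responses to GABA, NMDA or kainate were recorded with the compound present, as % of control stimulation. Compound at 100 µmol, holding potential -70 mV. Significance p < 0.05.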

Assay [22] is filed under the species Mus musculus. The assay can be described thus: Activation of NMDA receptor in mouse cortical neurons assessed as potentiation of NMDA/glycine-induced effect at 100 umol at -70 mV holding potential by whole-cell patch clamp electrophysiological assay relative to control. The method in brief: as §6
Assay [23] is filed under the species Mus musculus. Briefly: Activation of kainate receptor in mouse cortical neurons assessed as potentiation of kainate-induced effect at 100 umol at -70 mV holding potential by whole-cell patch clamp electrophysiological assay relative to control. Put shortly: as §6
In assay [24] the test system is Mus musculus. Briefly: Anticonvulsant activity in mouse assessed as protection against maximal electric shock-induced seizures at 100 mg/kg, ip after 0.5 hrs. It counts as functional, organism-based. Also on record: dose 100 mg/kg. The method in brief:
as §1

Assay [25] deals with Mus musculus. The assay can be described thus: Anticonvulsant activity in mouse assessed as protection against maximal electric shock-induced seizures at 300 mg/kg, ip after 0.5 hrs. In kind it is functional, organism-based. Details: dose 300 mg/kg. Put shortly: as §1
Assay [26] deals with Mus musculus. Briefly: Anticonvulsant activity against subcutaneous pentylenetetrazole-induced seizures in mouse at 100 mg/kg, ip after 0.5 hrs. In kind it is functional, organism-based. Also on record: dose 100 mg/kg. Put shortly:
as §2

Assay [27] deals with Mus musculus. The assay can be described thus: Anticonvulsant activity against subcutaneous pentylenetetrazole-induced seizures in mouse at 300 mg/kg, ip after 4 hrs. Details: dose 300 mg/kg. It counts as functional, organism-based. Put shortly: as §2
Assay [28] relates to Rattus norvegicus. Briefly: Anticonvulsant activity in rat assessed as protection against maximal electric shock-induced seizures at 30 mg/kg, po after 1 hr. It counts as functional, organism-based. Also on record: dose 30 mg/kg. Put shortly: as §3
The test system of assay [29] is Rattus norvegicus. The assay can be described thus: Anticonvulsant activity in rat assessed as protection against maximal electric shock-induced seizures at 30 mg/kg, po after 2 hrs. In kind it is functional, organism-based. Also on record: dose 30 mg/kg. Put shortly: as §3
Assay [30] deals with Rattus norvegicus. The assay can be described thus: Anticonvulsant activity in rat assessed as protection against maximal electric shock-induced seizures at 30 mg/kg, po after 4 hrs. It counts as functional, organism-based. Also on record: dose 30 mg/kg. Put shortly:
as §3

Active and inactive are the calls of the source.

As for `Cc1cccc(C)c1OCC(=O)NC1CCCCC1O` (racemic; 1), the result in assay [1], in assay [2], in [3], in assay [4], in assay [5] and in assay [6] was inactive. Besides, the result in [7], in [14] and in [15] was inactive. Besides, the result in assay [8], in assay [9], in assay [10], in assay [11], in assay [12] and in assay [13] was Active. Moreover, the result in assay [16], in assay [17] and in [18] was Active. The Activity came to 39% in assay [19]; 85% in assay [20]; 179% in assay [21]; 104% in assay [22]; 98% in assay [23].

Regarding `Cc1cccc(C)c1OCC(=O)NC1CCCCC1O` (racemic; 4), the outcome in assay [1], in assay [24], in assay [2], in assay [3], in assay [4] and in assay [5] was inactive. In addition, the result in [6], in assay [26], in [7], in assay [8], in assay [27] and in assay [9] was inactive. Moreover, the result in assay [28], in [29] and in assay [30] was inactive. Besides, the result in assay [25] was Active.
